Screens: PubChem, The Scripps Research Institute Molecular Screening Center
A selection: hits, their analogues and other compounds. The true share with any hit is near 3.1%.
RBBP9 inh = inhibitors of human serine hydrolase RBBP9; AID 1515; O75884; inhibition, % at 7.94 µM; recombinant RBBP9, FP-Rh probe fluorescence polarization; hit rate 0.2% among 220,000;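 active = inhibition above the campaign mean of all tested compounds plus 3 SD, cut at about 14% in these data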
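Measured by – fluorescence polarization · Test system – RBBP9 protein · Input – 2.5 µM RBBP9 dispensing solution, before mixing · Measure – percent inhibition from mP, scaled between DMSO and no-protein wells · Benchmarks – DMSO-treated enzyme wells and wells lacking RBBP9 · Times – preincubation 30 min plus labeling 45 min at 25 °C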
PRMT1 inh = blocks human protein arginine methyltransferase 1; Q99873; recombinant PRMT1, activity-based probe fluorescence polarization; inhibition, % at 2.79 µM; hit rate 1.3% among 370,000;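 active = inhibition above about 21% made by adding two undisclosed values, limit read from the data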
LEDGF integ inh = blocks HIV-1 LEDGF/p75-dependent DNA integration; TR-FRET IN-LEDGF/p75 DNA integration, Eu/Cy5; inhibition, % at 3.7 µM; hit rate 0.64% among 370,000; AID 743269;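 active = inhibition above the screen-wide mean plus 3 SD, cut at about 13% in these data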;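 also: signal is the Cy5 over europium emission ratio at 671 and 618 nm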
ABHD5-PLIN5 inh = blocks binding of human ABHD5 to perilipin-5; Split G. princeps luciferase complementation, luminescence, 4 h; inhibition, % at 4 µM; hit rate 0.78% among 360,000; AID 602281;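 active = inhibition above the mean inhibition across every tested compound plus 3 SD, cut at about 22% in these data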
UHRF1 MBD2 ctr = human UHRF1 methylated DNA binding inhibitors; UHRF1 binding to methylated oligo, TR-FRET; inhibition, % at 4.4 µM; hit rate 0.75% among 370,000; in the data active = inhibition above about 21%;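 also: UHRF1 SRA domain binding a hemimethylated CpG hairpin DNA probe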
Target sequence (Q96T88 whole entry, looked up, the tested form may be a part): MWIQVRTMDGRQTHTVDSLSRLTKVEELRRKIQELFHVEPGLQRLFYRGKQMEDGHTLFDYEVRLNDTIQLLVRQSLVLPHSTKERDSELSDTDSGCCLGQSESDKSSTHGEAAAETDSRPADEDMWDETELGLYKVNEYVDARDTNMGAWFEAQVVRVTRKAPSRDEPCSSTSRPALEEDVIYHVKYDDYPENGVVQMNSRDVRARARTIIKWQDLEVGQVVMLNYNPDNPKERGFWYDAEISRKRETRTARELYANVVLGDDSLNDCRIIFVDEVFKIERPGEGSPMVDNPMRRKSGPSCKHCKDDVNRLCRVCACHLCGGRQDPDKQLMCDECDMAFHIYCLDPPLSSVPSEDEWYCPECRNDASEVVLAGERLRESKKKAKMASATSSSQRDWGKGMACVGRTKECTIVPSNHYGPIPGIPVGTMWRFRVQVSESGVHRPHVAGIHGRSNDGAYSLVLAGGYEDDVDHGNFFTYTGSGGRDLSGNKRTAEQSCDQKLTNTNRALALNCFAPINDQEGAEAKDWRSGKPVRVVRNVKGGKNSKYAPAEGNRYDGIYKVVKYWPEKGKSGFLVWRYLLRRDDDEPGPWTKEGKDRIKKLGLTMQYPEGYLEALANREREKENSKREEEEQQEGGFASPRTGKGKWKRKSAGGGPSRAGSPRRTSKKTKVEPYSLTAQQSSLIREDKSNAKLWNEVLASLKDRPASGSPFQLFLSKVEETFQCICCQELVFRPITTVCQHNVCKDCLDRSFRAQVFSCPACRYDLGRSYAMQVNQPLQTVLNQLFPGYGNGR
MBD2 DNA inh = inhibitors of human MBD2 binding to methylated oligonucleotide; Q9UBB5; TR-FRET; inhibition, % at 4.4 µM; hit rate 0.31% among 370,000; AID 686964; in the data active = inhibition above about 13%
IN multimer act = counter-screen for LEDGF/p75 integration inhibitors: HIV-1 integrase multimerization activators. hit rate 17% among 2,000. AID 1053131. shares compounds with LEDGF integ inh. activation, % at 7.7 µM. TR-FRET HIV-1 integrase multimerization, biochemical; in the data active = activation above about 8.9%
TRFRET interf = TR-FRET optical interference, LEDGF/p75 integration counter-screen | 2,000 tested, under 10 active | shares compounds with LEDGF integ inh | inhibition, % at 7.7 µM | TR-FRET optical interference counterscreen, HIV-1 IN multimerization;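 active = inhibition above the mean over all tested compounds plus 3 SD, which no compound reached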
IN-LEDGF confirm = confirmation of HIV-1 LEDGF/p75-dependent integration inhibitors; hit rate 36% among 2,000; TR-FRET LEDGF/p75-dependent HIV-1 integration, biochemical; inhibition, % at 3.7 µM; shares compounds with LEDGF integ inh; in the data active = inhibition above about 14%
A number is an active result; n = inactive; x = not tested or not shown.

SMILES	RBBP9 inh	PRMT1 inh	LEDGF integ inh	ABHD5-PLIN5 inh	UHRF1 MBD2 ctr	MBD2 DNA inh	IN multimer act	TRFRET interf	IN-LEDGF confirm
CC(=O)OCCn1c(C)[n+](CCOC(C)=O)c2cc(Cl)c(Cl)cc21	n	n	n	n	n	n	x	x	x
CN(Cc1ccccc1)C(=O)c1cccc(NC(=O)Cc2cccc(NC(=O)C3CCN(C(=O)CCc4ccccc4)CC3)c2)c1	x	n	n	x	n	n	x	x	x
COCC(=O)N1CCC(C(=O)NC2CCCc3ccccc32)CC1 (stereo not drawn)	x	n	n	x	n	n	x	x	x
COC(=O)C1CN(C2CCCC2)CCS(=O)(=O)N1Cc1ccc(OC)cc1 (stereo not drawn)	x	n	n	x	n	n	x	x	x
COc1ccc(C2C(C#N)=C(N)Oc3cc(N)ccc32)cc1 (stereo not drawn)	x	n	18	n	n	n	n	n	n
O=C1c2c(O)cc(O)cc2O[C@@]12c1c(cc(O)c3c1O[C@H](c1ccc(O)cc1)[C@@H](O)C3)O[C@@H]2c1ccc(O)cc1	n	n	18	n	24	n	13	n	39
COc1ccc(OC)c(NC(=O)COC(=O)/C=C/c2ccccc2Cl)c1	n	n	n	n	n	n	x	x	x
CC(=O)c1ccc(NC(=S)Nc2ccc(N3CCOCC3)cc2)cc1	n	n	15.0	n	n	n	n	n	n
COC(=O)[C@]12C[C@H](CC(=O)NCCCCc3ccccc3)C(=O)N(Cc3ccc4c(c3)OCO4)C1=C[C@H](C(C)C)O[C@@H]2C1CC1	x	n	n	x	n	n	x	x	x
CCC(NC(=O)NCc1ccccc1)(C(F)(F)F)C(F)(F)F	n	n	n	n	n	n	x	x	x
COc1ccc(C(=O)NCC(=O)Nc2ccc(-c3ccccc3)cc2)cc1	x	n	18	n	n	n	11	n	n
COc1cc(OC)c(C#N)c(S(=O)(=O)Cc2ccccc2)c1	n	n	n	n	n	n	x	x	x
O=C(CSc1nnc(-c2ccc(Cl)cc2)n1Cc1ccco1)Nc1ccc(S(=O)(=O)Nc2nccs2)cc1	x	n	19	x	n	n	n	n	n
O=C(Nc1ccccc1N1CCCC1)c1ccc([N+](=O)[O-])o1	x	n	n	n	n	n	x	x	x
COc1ccc(-c2nnc(SCC(=O)NN=Cc3c(O)ccc4ccccc34)n2-c2ccc(OC)cc2)cc1	x	n	n	x	n	n	x	x	x
COc1ccc(S(=O)(=O)N2CCOCC2)cc1NC(=O)CSc1n[nH]c(=O)n1C1CC1	n	n	70.6	n	n	n	n	n	n
O=C(CC1SC2=NCCN2C1=O)Nc1ccc(Cl)cc1 (stereo not drawn)	n	n	n	n	n	n	x	x	x
CCC(C(=O)Nc1ccccn1)c1ccccc1 (stereo not drawn)	x	n	14.2	n	n	n	n	n	n
CC1OC(OCC2OC(Oc3c(-c4ccc(O)cc4)oc4cc(O)cc(O)c4c3=O)C(O)C(O)C2O)C(O)C(O)C1O (stereo not drawn)	n	n	17	n	n	n	30	n	47
CC(C)CSc1nnc(-c2ccco2)n1C	x	n	23.4	x	n	n	n	n	n
CCOC(=O)C(CC(=O)Nc1nc(C(C)=O)c(C)s1)C(C)c1ccccc1 (stereo not drawn)	x	n	18.4	n	n	n	n	n	n
O=S1(=O)c2ccc(N3CCN(Cc4ccccc4F)CC3)cc2Oc2ccccc2CN1Cc1cn(Cc2cccc(C(F)(F)F)c2)nn1	x	n	n	x	n	n	x	x	x
Cc1oc(-c2ccc(Cl)cc2)nc1CS(=O)CC(=O)NCCCN1CCOCC1 (stereo not drawn)	x	n	18	n	n	n	n	n	n
O=C(NCCO)Nc1ccc2nsnc2c1	n	n	n	n	n	n	x	x	x
Cc1ccc(-c2nn(-c3ccccc3)cc2CO)o1	n	25	15	n	n	n	n	n	n
SMILES	RBBP9 inh	PRMT1 inh	LEDGF integ inh	ABHD5-PLIN5 inh	UHRF1 MBD2 ctr	MBD2 DNA inh	IN multimer act	TRFRET interf	IN-LEDGF confirm
Clc1ccccc1-c1ccc(CN2CCN(c3ccccc3)CC2)o1	n	n	31.3	n	n	n	n	n	n
COc1cc(-c2cccs2)cc(=O)c2c(C)oc(C)c12	n	n	16.9	n	n	n	n	n	n
COc1ccc(CC(=O)N/N=C/c2cccn2-c2ccc([N+](=O)[O-])cc2)cc1OC	n	n	n	n	n	n	x	x	x
NCC1C2CCC(O2)C1CO (stereo not drawn)	x	n	55.5	n	n	n	n	n	n
CCCCCC[C@@H](CC)CN(C(=O)Oc1ccccc1)c1ccccc1	x	n	n	x	n	n	x	x	x
Cc1ccc(S(=O)(=O)N(C)c2ccccc2C(=O)Nc2c(F)cccc2F)cc1	x	n	36.3	n	n	n	n	n	n
CCCN1C(=O)c2n[nH]c(C)c2C1c1ccc2c(c1)OCO2 (stereo not drawn)	x	n	n	x	n	n	x	x	x
CN(Cc1ccccc1)C(=O)c1ccc2sc([C@H]3C[C@H](O)[C@@H](CO)O3)nc2c1	x	n	n	n	n	n	x	x	x
COCc1[nH]nc2c1C(c1ccc(C)cc1)N(Cc1ccccc1)C2=O (stereo not drawn)	x	n	n	x	n	n	x	x	x
Cc1nc(NCCCn2ccnc2)c2ccccc2n1	n	n	71	n	n	n	n	n	n
Cc1nc(NC(=O)COC(=O)/C=C/c2ccco2)c(Cl)cc1Cl	x	n	33	n	n	n	n	n	n
Cc1cccc(Nc2nc(N3CCOCC3)nc(N3CCOCC3)n2)c1	x	n	n	n	n	n	x	x	x
Cn1c(=O)c(C(=O)c2ccc(S(C)(=O)=O)c(Cl)c2Cl)c(O)c2ccccc21	x	n	38	n	n	n	n	n	n
COc1ccc(NC(=O)C2CCCN2C(=O)OCc2ccccc2)cc1 (stereo not drawn)	n	n	n	n	n	n	x	x	x
O=S1(=O)c2c(cccc2N2CCSCC2)Oc2ccccc2CN1Cc1cn(Cc2cccc(C(F)(F)F)c2)nn1	x	n	n	x	n	n	x	x	x
CCCCC(=Nc1ccc(N)cc1)C1=C(O)C(C(=O)OC)C(C)(C)CC1=O (stereo not drawn)	n	n	45.6	n	n	n	18.9	n	n
Cc1ccc(NC(=O)c2ccc(CSc3ccccn3)cc2)c(O)c1	n	n	82	n	n	n	n	n	n
Cc1c(NC(=O)c2cccc(NC(=O)Cc3c(F)cccc3Cl)c2)c(=O)n(-c2ccccc2)n1C	x	n	n	n	n	n	x	x	x
CCCC(=O)OC12CCCN(C1)/C(=C/c1ccc(C#N)cc1)C2 (stereo not drawn)	x	n	n	x	n	n	x	x	x
CCCCNC(=O)NS(=O)(=O)c1ccc(NC(=O)CSc2nnc(-c3ccc(Cl)cc3)n2N)cc1	x	n	n	x	n	n	x	x	x
Cc1ccc(N=C2NC(=O)/C(=C/C=C/c3ccco3)S2)cc1	n	23.0	22.0	n	n	n	17.3	n	57.8
CCOC(=O)NC1(NC2CCCCC2)Oc2ccccc2O1	n	n	22	n	n	n	n	n	n
